Laboratory results from ChEMBL document CHEMBL4330127, “Discovery of Novel Pyruvate Dehydrogenase Kinase 4 Inhibitors for Potential Oral Treatment of Metabolic Diseases” (J Med Chem, 2019).
Calls of active or inactive are those of the source. No cut-off for these calls is given here.

What was measured:
[1] = target: UDP-glucuronosyltransferase 1A9 (Homo sapiens, UniProt O60656); experiment: Inhibition of UGT1A9 in human liver microsomes assessed as reduction in mycophenolic acid glucuronidation by tandem mass spectrometry analysis; type: ADME
Procedure, shortened: (§1)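 Pooled human liver microsomes; test compound at final 0–50 μM in a cocktail incubation with probe substrates: midazolam 1′-hydroxylation (CYP3A), SN-38 glucuronidation (UGT1A1), trifluoperazine N-glucuronidation (UGT1A4), mycophenolic acid glucuronidation (UGT1A9), naloxone 3-glucuronidation (UGT2B7). Metabolites measured by tandem MS; IC50 determined; duplicate.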

[2] = system: RKO; experiment: Induction of apoptosis in human RKO cells assessed as early apoptotic cells at 50 uM after 24 hrs by Annexin V/propidium iodide staining based flow cytometry (reference value: 9.62%); type: functional
[3] = system: HCT-116; experiment: Cell cycle arrest in human HCT116 cells assessed as accumulation at G2/M phase at 50 uM after 24 hrs propidium iodide staining based flow cytometry (reference value: 22.2%); type: functional
Procedure, shortened: (§2)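 HCT116 and RKO cells were treated with compound alone or with oxaliplatin for 24 h before harvest. Cells were stained with propidium iodide, and DNA content was analysed by flow cytometry. Cell-cycle phase populations, including sub-G1, are given as percentages.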

[4] = Metabolic stability in rat liver microsomes assessed as parent compound remaining after 30 mins by LC-MS/MS analysis; type: ADME, Microsome; conditions: read-out: Stability
[5] = system: HCT-116; experiment: Cell cycle arrest in human HCT116 cells assessed as accumulation at sub-G1 phase at 10 uM after 24 hrs propidium iodide staining based flow cytometry (reference value: 17.8%); type: functional; procedure, shortened: as §2
[6] = target: UDP-glucuronosyltransferase 1A1 (Homo sapiens, UniProt P22309); experiment: Inhibition of UGT1A1 in human liver microsomes assessed as reduction in SN-38 glucuronidation by tandem mass spectrometry analysis; type: ADME; procedure, shortened: as §1
[7] = system: HCT-116; experiment: Induction of apoptosis in human HCT116 cells assessed as necrotic cells at 25 uM after 24 hrs by Annexin V/propidium iodide staining based flow cytometry (reference value: 2.92%); type: functional
[8] = system: HCT-116; experiment: Induction of apoptosis in human HCT116 cells assessed as increase in cleaved-PARP expression at 10 to 50 uM after 24 hrs by Western blot analysis; type: functional, cell-based
Procedure, shortened: (§3)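 HCT116 and RKO cells given a range of compound doses for 24 h; lysates probed by Western blot for apoptosis-related proteins (p53, BAX, BCLxL).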

[9] = Oral bioavailability in rat at 10 mg/kg; type: ADME, organism-based; conditions: in vivo
[10] = system: HCT-116; experiment: Induction of apoptosis in human HCT116 cells assessed as increase in cleaved caspase-3 expression at 10 to 50 uM after 24 hrs by Western blot analysis; type: functional, cell-based; procedure, shortened: as §3
[11] = AUC (0 to infinity) in rat at 5 mg/kg, iv; type: ADME, organism-based; design: dose 5 mg/kg, route intravenous, time infinity; conditions: in vivo
Procedure, shortened: (§4)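 Male rats given a single dose, 5 mg/kg intravenously or 10 mg/kg orally. Plasma PK parameters were reported as mean ± SD: AUCt, AUC∞, Cmax, Tmax, T1/2, CL, Vss and oral bioavailability F.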

[12] = system: RKO; experiment: Induction of apoptosis in human RKO cells after 24 hrs by Annexin V/propidium iodide staining based flow cytometry; type: functional, cell-based
[13] = system: HCT-116; experiment: Induction of apoptosis in human HCT116 cells assessed as increase in Bax expression at 10 to 50 uM after 24 hrs by Western blot analysis; type: functional, cell-based; procedure, shortened: as §3
[14] = system: HCT-116; experiment: Induction of apoptosis in human HCT116 cells assessed as early apoptotic cells at 10 uM after 24 hrs by Annexin V/propidium iodide staining based flow cytometry (reference value: 4.36%); type: functional
[15] = Half life in human liver microsomes at 1 uM preincubated for 5 mins followed by NADPH/UDPGA addition by LC-MS/MS analysis; type: ADME, Microsome
Procedure, shortened: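 Pooled human liver microsomes (1.0 mg/mL) were preincubated with substrate (1 μM) at 37 °C for 5 min. NADPH and UDPGA were added and samples taken at 10, 20, 40 and 60 min. Reactions were quenched with acetonitrile, centrifuged, and the supernatant quantified by LC-MS/MS. Buspirone served as positive control.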

[16] = target: Cellular tumor antigen p53 (Homo sapiens) (UniProt P04637); experiment: Induction of p53 phosphorylation at Ser-15 residue in human RKO cells after 24 hrs by Western blot analysis; type: cell-based; procedure, shortened: as §3
[17] = system: HCT-116; experiment: Cell cycle arrest in human HCT116 cells assessed as accumulation at sub-G1 phase at 25 uM after 24 hrs propidium iodide staining based flow cytometry (reference value: 17.8%); type: functional; procedure, shortened: as §2
[18] = system: HCT-116; experiment: Cell cycle arrest in human HCT116 cells assessed as accumulation at G1/G0 phase at 50 uM after 24 hrs propidium iodide staining based flow cytometry (reference value: 42%); type: functional; procedure, shortened: as §2
[19] = system: HCT-116; experiment: Cell cycle arrest in human HCT116 cells assessed as accumulation at S phase at 25 uM after 24 hrs in presence of oxaliplatin propidium iodide staining based flow cytometry (reference value: 5.4%); type: functional; procedure, shortened: as §2
[20] = target: UDP-glucuronosyltransferase 2B7 (Homo sapiens, UniProt P16662); experiment: Inhibition of UGT2B7 in human liver microsomes assessed as reduction in naloxone 3-glucuronidation by tandem mass spectrometry analysis; type: ADME; procedure, shortened: as §1
[21] = Clearance in rat at 5 mg/kg, iv; type: ADME, organism-based; conditions: in vivo; procedure, shortened: as §4
[22] = system: RKO; experiment: Induction of apoptosis in human RKO cells assessed as live cells at 25 uM after 24 hrs by Annexin V/propidium iodide staining based flow cytometry (reference value: 82.4%); type: functional
[23] = Drug metabolism in human liver microsomes assessed as hydroxyl metabolite formation at 100 uM preincubated for 5 mins followed by NADPH/UDPGA addition and measured up to 2 hrs by LC-MS/MS analysis; type: ADME, Microsome
Procedure, shortened: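 Pooled human liver microsomes (1.0 mg/mL) were mixed with alamethicin (25 μg/mg protein) and kept on ice for 15 min. Substrate (100 μM) was added and the mix preincubated 5 min at 37 °C. NADPH (1.3 mM) and UDPGA (5 mM) were then added and incubation ran 2 h with agitation. The reaction was stopped with ice-cold acetonitrile, centrifuged, and the supernatant analysed by LC-MS/MS (ESI positive, transition 358.2 → 84.1).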

[24] = system: HCT-116; experiment: Induction of apoptosis in human HCT116 cells assessed as necrotic cells at 25 uM after 24 hrs in presence of oxaliplatin by Annexin V/propidium iodide staining based flow cytometry (reference value: 21.2%); type: functional
[25] = system: RKO; experiment: Induction of apoptosis in human RKO cells assessed as live cells at 50 uM after 24 hrs by Annexin V/propidium iodide staining based flow cytometry (reference value: 82.4%); type: functional
[26] = system: HCT-116; experiment: Cell cycle arrest in human HCT116 cells assessed as accumulation at S phase at 10 uM after 24 hrs propidium iodide staining based flow cytometry (reference value: 18%); type: functional; procedure, shortened: as §2
[27] = system: RKO; experiment: Induction of apoptosis in human RKO cells assessed as increase in cleaved-PARP expression at 10 to 50 uM after 24 hrs by Western blot analysis; type: functional, cell-based; procedure, shortened: as §3
[28] = Volume of distribution at steady state in rat at 5 mg/kg, iv; type: ADME, organism-based; conditions: in vivo, read-out: Vdss

Sequence of UDP-glucuronosyltransferase 2B7 (P16662 whole entry): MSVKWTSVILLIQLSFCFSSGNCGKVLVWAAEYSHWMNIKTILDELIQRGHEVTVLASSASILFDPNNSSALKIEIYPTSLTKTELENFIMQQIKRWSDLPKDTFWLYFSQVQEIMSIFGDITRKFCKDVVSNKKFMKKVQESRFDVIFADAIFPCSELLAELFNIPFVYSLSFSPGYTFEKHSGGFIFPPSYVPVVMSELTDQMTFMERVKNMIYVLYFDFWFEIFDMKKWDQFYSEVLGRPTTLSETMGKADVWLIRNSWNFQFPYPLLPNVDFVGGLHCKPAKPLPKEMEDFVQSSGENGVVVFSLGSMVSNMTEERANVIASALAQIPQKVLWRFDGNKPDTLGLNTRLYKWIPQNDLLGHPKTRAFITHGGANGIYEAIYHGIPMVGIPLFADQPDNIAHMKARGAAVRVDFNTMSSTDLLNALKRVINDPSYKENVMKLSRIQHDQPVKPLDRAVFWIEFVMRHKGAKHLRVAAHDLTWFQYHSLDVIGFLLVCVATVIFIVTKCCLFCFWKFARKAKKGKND
Sequence of UDP-glucuronosyltransferase 1A1 (P22309 whole entry): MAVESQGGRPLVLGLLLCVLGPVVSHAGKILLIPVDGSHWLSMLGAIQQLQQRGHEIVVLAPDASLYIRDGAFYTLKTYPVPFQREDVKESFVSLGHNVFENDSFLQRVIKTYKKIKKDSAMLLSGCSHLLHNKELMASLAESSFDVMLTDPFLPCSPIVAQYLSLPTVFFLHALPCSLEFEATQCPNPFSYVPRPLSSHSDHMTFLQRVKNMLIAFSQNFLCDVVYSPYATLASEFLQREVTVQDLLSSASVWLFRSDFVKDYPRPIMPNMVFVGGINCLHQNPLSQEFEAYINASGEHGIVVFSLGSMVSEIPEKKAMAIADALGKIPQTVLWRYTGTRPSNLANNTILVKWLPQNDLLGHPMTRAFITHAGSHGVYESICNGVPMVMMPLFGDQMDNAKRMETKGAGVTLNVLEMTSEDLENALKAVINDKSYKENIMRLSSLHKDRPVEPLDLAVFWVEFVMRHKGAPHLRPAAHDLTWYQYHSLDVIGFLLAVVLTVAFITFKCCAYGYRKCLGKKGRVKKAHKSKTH
Sequence of UDP-glucuronosyltransferase 1A9 (O60656 whole entry): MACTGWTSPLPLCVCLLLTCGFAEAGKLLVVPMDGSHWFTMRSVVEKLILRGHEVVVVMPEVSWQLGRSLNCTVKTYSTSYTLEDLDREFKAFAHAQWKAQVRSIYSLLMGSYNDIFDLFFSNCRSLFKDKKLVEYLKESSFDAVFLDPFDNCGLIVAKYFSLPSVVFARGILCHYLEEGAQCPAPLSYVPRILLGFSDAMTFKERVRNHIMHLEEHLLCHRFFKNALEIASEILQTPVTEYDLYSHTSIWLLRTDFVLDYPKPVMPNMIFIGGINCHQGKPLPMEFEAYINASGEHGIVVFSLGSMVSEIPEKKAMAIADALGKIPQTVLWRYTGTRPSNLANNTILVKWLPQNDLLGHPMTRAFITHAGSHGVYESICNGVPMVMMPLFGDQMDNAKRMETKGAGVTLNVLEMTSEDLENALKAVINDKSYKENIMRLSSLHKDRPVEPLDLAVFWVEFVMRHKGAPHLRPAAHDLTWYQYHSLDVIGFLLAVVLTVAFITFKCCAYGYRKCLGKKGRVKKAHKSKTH
Sequence of Cellular tumor antigen p53 (Homo sapiens) (P04637 whole entry, looked up): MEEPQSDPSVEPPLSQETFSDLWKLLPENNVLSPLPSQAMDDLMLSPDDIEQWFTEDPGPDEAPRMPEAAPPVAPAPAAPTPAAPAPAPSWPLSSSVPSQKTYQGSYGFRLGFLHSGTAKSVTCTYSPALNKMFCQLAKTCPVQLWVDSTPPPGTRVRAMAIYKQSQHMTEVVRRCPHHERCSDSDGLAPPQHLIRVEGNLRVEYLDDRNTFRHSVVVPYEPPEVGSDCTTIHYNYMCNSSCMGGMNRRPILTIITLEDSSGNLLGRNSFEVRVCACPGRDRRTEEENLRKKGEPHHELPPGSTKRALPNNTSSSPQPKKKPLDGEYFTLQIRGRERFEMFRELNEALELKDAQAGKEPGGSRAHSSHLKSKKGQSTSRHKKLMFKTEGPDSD

In the case of `Cl.O=C1c2ccccc2C(=O)c2c1cccc2-c1cnn(C2CCNCC2)c1`, the IC50 [1] is reported as > 50 µM, the Activity [2] is reported as 41.4% and the Activity [3] is reported as 5.3%. The remaining at 0.5 h [4] was 67.8%, the Activity [5] was 14.4% and the IC50 [6] was > 50 µM. For the same molecule, the Activity [7] was 19.6%, the Activity [8] was “Active” and the bioavailability [9] was 63.6%. For the same molecule, the Activity [10] was “Active”, the AUC(0-inf) [11] was 7610 ng·h/mL and the Activity [12] was “Dose-dependent effect”. For the same molecule, the Activity [13] was “Active”, the Activity [14] was 2.9% and the half-life at 1 µM [15] was > 60 min. The Activity [16] was “Dose-dependent effect”, the Activity [17] was 32.5% and the Activity [18] was 11.2%. For the same molecule, the Activity [19] was 12.7%, the IC50 [20] was > 50 µM and the clearance [21] was 11.4 mL/min/kg. The Activity [22] was 36.7%, the Drug metabolism [23] was “Metabolite_Detected” and the Activity [24] was 25.9%. For the same molecule, the Activity [25] was 9.59%, the Activity [26] was 29.1% and the Activity [27] was “Active”. The Vd [28] was 5.52 L/kg.
